Experimental data: ChEMBL document CHEMBL1649147, “Antistaphylococcal activity of dihydrophthalazine antifolates, a family of novel antibacterial drugs” (2009)
≈ marks a conversion by molar mass, not a printed value.

Tests used:
[1] = system: Staphylococcus aureus; test: Antibacterial activity against methicillin-susceptible Staphylococcus aureus ATCC 29213 after 50 passages by agar dilution method; format: functional; conditions: ATCC29213
Method in brief: (§1)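 Daily serial passage for up to 50 days at 35°C for 24 h in 1 ml MHB. […] Each transfer used 10 µl from the tube nearest the MIC (1–2 dilutions below) with the same turbidity as the drug-free control. […] MICs were measured by agar dilution, with changes given as log2 steps.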

[2] = system: Staphylococcus epidermidis; test: Antibacterial activity against methicillin-resistant, Linezolid non-susceptible coagulase-negative Staphylococcus epidermidis 345 by agar dilution method; format: functional
[3] = system: Staphylococcus aureus; test: Antibacterial activity against methicillin-susceptible Staphylococcus aureus 505 by broth macrodilution method; format: functional
[4] = system: Staphylococcus aureus; test: Antibacterial activity against methicillin-susceptible Staphylococcus aureus by agar dilution method; format: functional
Method in brief: (§2)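 Agar dilution on Mueller-Hinton agar per CLSI guidelines. S. aureus ATCC 29213 and E. faecalis ATCC 29212 were run with each set, and test MICs were accepted only when the control strains fell within acceptable ranges.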

[5] = system: coagulase-negative staphylococci; test: Antibacterial activity against methicillin-resistant coagulase-negative staphylococci by agar dilution method
[6] = system: Staphylococcus epidermidis; test: Antibacterial activity against methicillin-resistant, Linezolid non-susceptible coagulase-negative Staphylococcus epidermidis 345 after 50 passages by agar dilution method; format: functional
Method in brief: (§3)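 Daily serial passage for up to 50 days at 35°C for 24 h in 1 ml MHB. Each transfer used 10 µl from the tube nearest the MIC (1–2 dilutions below) with the same turbidity as the drug-free control. MICs were measured by agar dilution, with changes given as log2 steps.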

[7] = system: Staphylococcus aureus; test: Antibacterial activity against methicillin-resistant and vancomycin-resistant Staphylococcus aureus VRS1 by agar dilution method; format: functional; method in brief: as §2
[8] = system: coagulase-negative staphylococci; test: Antibacterial activity against Tmp-resistant coagulase-negative staphylococci by agar dilution method
[9] = system: Staphylococcus epidermidis; test: Antibacterial activity against methicillin-resistant coagulase-negative Staphylococcus epidermidis 345 by broth macrodilution method; format: functional
[10] = system: Staphylococcus epidermidis; test: Antibacterial activity against methicillin-resistant, vancomycin-intermediate coagulase-negative Staphylococcus epidermidis 225 by agar dilution method; format: functional; method in brief: as §2
[11] = system: Staphylococcus epidermidis; test: Antibacterial activity against methicillin-resistant coagulase-negative Staphylococcus epidermidis 225 by broth macrodilution method; format: functional
[12] = system: Staphylococcus aureus; test: Antibacterial activity against vancomycin-resistant Staphylococcus aureus VRS1 by broth macrodilution method; format: functional
Method in brief: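 Michigan VRSA strain, one of 12 staphylococci later used in time-kill studies. MIC was determined by broth macrodilution and reported in μg/ml.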

[13] = system: coagulase-negative staphylococci; test: Antibacterial activity against methicillin-susceptible coagulase-negative staphylococci by agar dilution method
[14] = system: Staphylococcus aureus; test: Antibacterial activity against methicillin-susceptible, vancomycin-intermediate Staphylococcus aureus 505 by broth macrodilution method; format: functional
[15] = system: Staphylococcus aureus; test: Antibacterial activity against methicillin-resistant Staphylococcus aureus 145 by broth macrodilution method; format: functional
[16] = system: Staphylococcus epidermidis; test: Antibacterial activity against methicillin-resistant coagulase-negative Staphylococcus epidermidis 197 by broth macrodilution method; format: functional
[17] = system: Staphylococcus aureus; test: Antibacterial activity against Tmp-susceptible coagulase-negative Staphylococcus aureus by agar dilution method; format: functional
Method in brief: (§4)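 MICs by agar dilution on Mueller-Hinton agar following CLSI guidelines. S. aureus ATCC 29213 and E. faecalis ATCC 29212 were run as quality controls with each set, and test-strain MICs were kept only if control MICs fell within acceptable ranges.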

[18] = system: Staphylococcus epidermidis; test: Antibacterial activity against methicillin-susceptible coagulase-negative Staphylococcus epidermidis 051 by broth macrodilution method; format: functional
[19] = system: Staphylococcus aureus; test: Antibacterial activity against methicillin-resistant Staphylococcus aureus ATCC 43300 by broth macrodilution method; format: functional; conditions: ATCC43300
[20] = system: Staphylococcus epidermidis; test: Antibacterial activity against methicillin-resistant coagulase-negative Staphylococcus epidermidis 197 after 50 passages by agar dilution method; format: functional; method in brief: as §3
[21] = system: Staphylococcus aureus; test: Antibacterial activity against Tmp-susceptible Staphylococcus aureus by agar dilution method; format: functional; method in brief: as §4
[22] = system: Staphylococcus epidermidis; test: Antibacterial activity against methicillin-susceptible coagulase-negative Staphylococcus epidermidis 057 by broth macrodilution method; format: functional
[23] = system: Staphylococcus epidermidis; test: Antibacterial activity against methicillin-susceptible coagulase-negative Staphylococcus epidermidis 057 after 10 passages by agar dilution method; format: functional; method in brief: as §1
[24] = system: Staphylococcus epidermidis; test: Antibacterial activity against methicillin-resistant coagulase-negative Staphylococcus epidermidis 074 by broth macrodilution method; format: functional
[25] = system: Staphylococcus aureus; test: Antibacterial activity against methicillin-resistant Staphylococcus aureus 507 by broth macrodilution method; format: functional
[26] = system: Staphylococcus epidermidis; test: Antibacterial activity against methicillin-susceptible coagulase-negative Staphylococcus epidermidis 051 after 50 passages by agar dilution method; format: functional; method in brief: as §3
[27] = system: Staphylococcus aureus; test: microbe, parasite or virus in culture; conditions: 505
[28] = system: Staphylococcus aureus; test: Antibacterial activity against methicillin-susceptible Staphylococcus aureus ATCC 29213 by broth macrodilution method; format: functional; conditions: ATCC29213
[29] = system: coagulase-negative staphylococci; test: Antibacterial activity against Tmp-susceptible coagulase-negative staphylococci by agar dilution method
[30] = system: Staphylococcus epidermidis; test: Antibacterial activity against methicillin-susceptible coagulase-negative Staphylococcus epidermidis 057 after 50 passages by agar dilution method; format: functional; method in brief: as §3
[31] = system: Staphylococcus aureus; test: Antibacterial activity against Tmp-resistant Staphylococcus aureus by agar dilution method; format: functional; method in brief: as §4
[32] = system: Staphylococcus aureus; test: Antibacterial activity against methicillin-resistant Staphylococcus aureus ATCC 43300 after 50 passages by agar dilution method; format: functional; conditions: ATCC43300
Method in brief: (§5)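 Serial passage under drug. Inoculum was ~1 × 10^6 CFU/ml from overnight MHA growth, in 1 ml MHB at 35°C for 24 h. Drug ranged from 4 log2 steps above to 3 log2 steps below the MIC. […] MIC change is given as log2 steps.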

[33] = system: Staphylococcus epidermidis; test: Antibacterial activity against methicillin-resistant, vancomycin-intermediate coagulase-negative Staphylococcus epidermidis 225 after 50 passages by agar dilution method; format: functional; method in brief: as §1
[34] = system: Staphylococcus aureus; test: Antibacterial activity against methicillin-resistant and vancomycin-resistant Staphylococcus aureus VRS1 after 50 passages by agar dilution method; format: functional; method in brief: as §1
[35] = system: Staphylococcus aureus; test: Antibacterial activity against methicillin-susceptible, vancomycin-intermediate Staphylococcus aureus 505 after 50 passages by agar dilution method; format: functional; method in brief: as §1
[36] = system: Staphylococcus aureus; test: Antibacterial activity against methicillin-resistant Staphylococcus aureus 145 after 50 passages by agar dilution method; format: functional; method in brief: as §5
[37] = system: Staphylococcus aureus; test: Antibacterial activity against methicillin-resistant Staphylococcus aureus by agar dilution method; format: functional; method in brief: as §2

SMILES | MIC [1] | MIC [2] | MIC50 [4] | MIC90 [4] | MIC50 [5] | MIC [6] | MIC50 [8] | MIC [9] | MIC [10] | MIC [11] | MIC [13] | MIC90 [13] | MIC [16] | MIC [17] | MIC [18] | MIC [20] | MIC50 [21] | MIC90 [21] | MIC [22] | MIC [24] | other results
CCC[C@@H]1C[C@@H](C(=O)N[C@@H]([C@H]2O[C@H](SC)[C@H](O)[C@@H](O)[C@H]2O)[C@H](C)Cl)N(C)C1 [CLINDAMYCIN] | 32 µg/mL (≈ 75.3 µM) | 2 µg/mL (≈ 4.71 µM) | 0.125 µg/mL (≈ 0.294 µM) | > 32 µg/mL | 0.25 µg/mL (≈ 0.588 µM) | 4 µg/mL (≈ 9.41 µM) | 2 µg/mL (≈ 4.71 µM) | 1 µg/mL (≈ 2.35 µM) | > 32 µg/mL | > 128 µg/mL | 0.125 µg/mL (≈ 0.294 µM) | 0.125 µg/mL (≈ 0.294 µM) | 0.125 µg/mL (≈ 0.294 µM) | ≤ 0.06 µg/mL | 0.125 µg/mL (≈ 0.294 µM) | 2 µg/mL (≈ 4.71 µM) | > 32 µg/mL | > 32 µg/mL | 0.125 µg/mL (≈ 0.294 µM) | 0.25 µg/mL (≈ 0.588 µM) | MIC [3]: 0.125 µg/mL (≈ 0.294 µM); MIC [7]: > 32 µg/mL; MIC [12]: > 512 µg/mL; MIC [14]: 0.125 µg/mL (≈ 0.294 µM); MIC [15]: > 32 µg/mL; MIC [19]: > 32 µg/mL; MIC [23]: > 128 µg/mL; MIC [25]: 512 µg/mL (≈ 1200 µM); MIC [26]: 4 µg/mL (≈ 9.41 µM); MIC [27]: > 128 µg/mL; MIC [28]: 0.125 µg/mL (≈ 0.294 µM); MIC50 [29]: 0.125 µg/mL (≈ 0.294 µM); MIC90 [29]: > 32 µg/mL
CC(=O)NC[C@H]1CN(c2ccc(N3CCOCC3)c(F)c2)C(=O)O1 [LINEZOLID] | 16 µg/mL (≈ 47.4 µM) | 32 µg/mL (≈ 94.9 µM) | 2 µg/mL (≈ 5.93 µM) | 2 µg/mL (≈ 5.93 µM) | 1 µg/mL (≈ 2.96 µM) | 128 µg/mL (≈ 379 µM) | 1 µg/mL (≈ 2.96 µM) | 64 µg/mL (≈ 190 µM) | 2 µg/mL (≈ 5.93 µM) | 2 µg/mL (≈ 5.93 µM) | 1 µg/mL (≈ 2.96 µM) | 2 µg/mL (≈ 5.93 µM) | 2 µg/mL (≈ 5.93 µM) | 1 µg/mL (≈ 2.96 µM) | 2 µg/mL (≈ 5.93 µM) | 32 µg/mL (≈ 94.9 µM) | 2 µg/mL (≈ 5.93 µM) | 2 µg/mL (≈ 5.93 µM) | 2 µg/mL (≈ 5.93 µM) | 1 µg/mL (≈ 2.96 µM) | MIC [30]: 64 µg/mL (≈ 190 µM); MIC [31]: 1 µg/mL (≈ 2.96 µM); MIC50 [31]: 1 µg/mL (≈ 2.96 µM); MIC90 [31]: 2 µg/mL (≈ 5.93 µM); MIC90 [5]: 2 µg/mL (≈ 5.93 µM); MIC90 [8]: 2 µg/mL (≈ 5.93 µM); MIC [32]: 64 µg/mL (≈ 190 µM); MIC [33]: 16 µg/mL (≈ 47.4 µM); MIC [34]: 32 µg/mL (≈ 94.9 µM); MIC [35]: 16 µg/mL (≈ 47.4 µM); MIC [36]: 16 µg/mL (≈ 47.4 µM); MIC [26]: 128 µg/mL (≈ 379 µM); MIC50 [37]: 2 µg/mL (≈ 5.93 µM); MIC90 [37]: 2 µg/mL (≈ 5.93 µM); MIC50 [29]: 1 µg/mL (≈ 2.96 µM); MIC90 [29]: 2 µg/mL (≈ 5.93 µM)
